# From PubChem
# A selection: hits, their analogues and other compounds. The true share with any hit is near 1.8%.
# Fh CTSL1 inh: cathepsin L1 inhibition, PFM18AAP counter-screen; hit rate 0.49% among 300,000; inhibition, % at 5.96 µM; recombinant F. hepatica cathepsin L1, Z-Leu-Arg-MCA fluorescence;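 active = inhibition above the mean of all tested compounds plus 3 SD, set per screening campaign, cut at about 17% in these data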;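 note: 0% = plate median of test compound wells and 100% = 1 µM Z-Phe-Ala-diazomethylketone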
# GSTO1 inh: blocks human GSTO1 in RBBP9 counter-screen. P78417. recombinant GSTO1, activity-based probe fluorescence polarization. hit rate 1.1% among 300,000. inhibition, % at 5.96 µM;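 active = inhibition above the campaign mean inhibition plus 3 SD, cut at about 35% in these data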;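 note: 0% = GSTO1-1 with DMSO and 100% = wells lacking GSTO1-1 enzyme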
# Target sequence (P78417 whole entry, looked up): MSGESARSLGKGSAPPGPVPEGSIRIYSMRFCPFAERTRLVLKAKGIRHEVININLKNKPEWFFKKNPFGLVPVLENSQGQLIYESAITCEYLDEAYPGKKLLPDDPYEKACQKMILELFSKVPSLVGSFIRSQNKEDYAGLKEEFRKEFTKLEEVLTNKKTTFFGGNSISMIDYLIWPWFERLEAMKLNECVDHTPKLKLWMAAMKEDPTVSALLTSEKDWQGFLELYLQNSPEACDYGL
# TDP2 inh: blocks human TDP2 phosphodiesterase activity; recombinant TDP2, T5PNP hydrolysis, p-nitrophenol absorbance 415 nm; inhibition, % at 12.8 µM; O95551; hit rate 0.34% among 370,000; AID 720702;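 active = inhibition above the mean of all tested compounds plus 3 SD, set per campaign, cut at about 25% in these data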;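 note: 0% = DMSO with enzyme and 100% = buffer with substrate but no TDP2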
# Target sequence (O95551 whole entry, looked up): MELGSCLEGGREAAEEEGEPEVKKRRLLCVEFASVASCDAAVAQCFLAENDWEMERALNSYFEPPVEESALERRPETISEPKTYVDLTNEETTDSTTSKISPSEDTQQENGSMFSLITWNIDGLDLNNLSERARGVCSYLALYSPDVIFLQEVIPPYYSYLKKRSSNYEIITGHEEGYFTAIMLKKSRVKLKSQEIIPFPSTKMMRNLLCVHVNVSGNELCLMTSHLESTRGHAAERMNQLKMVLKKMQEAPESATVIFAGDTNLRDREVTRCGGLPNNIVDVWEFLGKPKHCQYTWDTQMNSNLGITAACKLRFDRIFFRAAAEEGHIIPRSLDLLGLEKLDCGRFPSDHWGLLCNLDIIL
#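 Test system: Human TDP2 enzyme | Reagent: 5 mM T5PNP | Compound dosing: 12.8 µM single point, 1% DMSO | Incubation: Enzyme reaction with compound for 2 h at 37 °C | Technique: p-Nitrophenol epi absorbance | Read-out: % inhibition relative to enzyme-containing and enzyme-free wells | Benchmarks: High control without enzyme, low control DMSO plus TDP2 | Replicates: Singlicate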
# PAD4 inh: inhibitors of human PAD4; recombinant PAD4, RCA probe fluorescence polarization; Q9UM07; inhibition, % at 6.36 µM; hit rate 0.41% among 330,000;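 active = percent inhibition above a cutoff equal to the mean of all tested compounds plus 3 SD, cut at about 15% in these data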;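 note: 0% = PAD4 with RCA probe and DMSO and 100% = probe without PAD4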
# Apaf1 inhib: blocks human Apaf-1 apoptosome activity; hit rate 0.71% among 330,000; reconstituted apoptosome caspase-3 activity, DEVD-Rh110 fluorescence; AID 489030; inhibition, % at 20 µM; active = inhibition of at least 40% at 20 µM;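 note: plate controls were DMSO wells for no effect and DEVD-CHO caspase inhibitor wells for full effect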
#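 Material: cell-free apoptosome with Apaf-1, procaspase-3 and caspase-9; Buffer or medium: Hepes pH 7.5 with detergent and BSA; Reagent: cytochrome c trigger plus (Z-DEVD)2-Rh110 caspase-3 substrate; Times: compound with Apaf-1, dATP, procaspase-3 30 min, then 50 min reaction, room temperature; Technique: Rh110 fluorescence intensity.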
# Apaf-1 inh conf2: Apaf-1 inhibition, single-dose confirmed; shares compounds with Apaf1 inhib; reconstituted apoptosome, caspase-3 DEVD-Rh110 fluorescence; inhibition, % at 20 µM; hit rate 25% among 1,800;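 active = mean inhibition of at least 40% at 20 µM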;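 note: plate controls were DMSO wells for no effect and DEVD-CHO caspase inhibitor control wells for full effect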
# Rh110 interf inh: interferes with Rh110 fluorescence, flagging false Apaf-1 inhibitors | shares compounds with Apaf1 inhib | Rh110 fluorescence interference, quenched caspase reaction | activation (fluorescence interference), % at 20 µM | 1,800 tested, under 10 active;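 active = signal rise of 40% or more at 20 µM, treated as a fluorescence artifact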
# Fluor interf inh: Apaf-1 inhibitor counter-screen fluorescence artifact; shares compounds with Apaf1 inhib; fluorescence interference counterscreen, Apaf-1 assay format; IC50, µM; 460 tested, under 10 active; call rule not given here
# An asterisk follows results filed as active; nt = no result shown.
SMILES,Fh CTSL1 inh,GSTO1 inh,TDP2 inh,PAD4 inh,Apaf1 inhib,Apaf-1 inh conf2,Rh110 interf inh,others
COc1ccccc1Nc1nc(C)cc(C)c1C(N)=O,1,1,10,2,5,nt,nt,
COC(=O)[C@]12CCCCC=C1N(Cc1ccc(OC)cc1)C(=O)[C@@H]2CC(=O)N1CCN(C(=O)c2ccco2)CC1,nt,nt,-2,nt,nt,nt,nt,
Cc1cc2cc(C(c3nnnn3Cc3ccco3)N3CCc4ccccc4C3)c(=O)[nH]c2cc1C (stereo not given),-5,-2,-3,-8,41*,24,10,
C#CCOCCOCCOCCNc1nc(N2CCN(C(=O)CCCCCCCCCCNC(=O)Cn3cc(CCCCCN)nn3)CC2)nc(N2CCN(C(=O)CCCCCCCCCCNC(=O)[C@H]([C@@H](C)CC)n3cc(CCCCCN)nn3)CC2)n1,7,0,nt,6,74*,58*,5,Fluor interf inh=>100
CCN1C(=NCCc2ccc(Br)cc2)N[C@@H](c2ccccc2)[C@H](C(=O)OC)[C@H]1C,nt,nt,-2,-5,45*,12,2,
CN1OC[C@@H]2CN3C(=Nc4cc(C(F)(F)F)cc(C(F)(F)F)c4)Sc4ccccc4[C@@H]3C[C@@H]21,nt,nt,-4,nt,nt,nt,nt,
Cc1ccc(-n2c(SCc3cccc(F)c3)nc3ccccc3c2=O)cc1,nt,nt,6,nt,nt,nt,nt,
CCN(CC)C(=O)c1ccc(Oc2ccc([N+](=O)[O-])cc2Cl)cc1,-2,-2,13,-2,-12,nt,nt,
CCOC(=O)N(C)C[C@H]1OCc2cnnn2CCCC(=O)N([C@H](C)CO)C[C@@H]1C,nt,nt,7,nt,nt,nt,nt,
CCOC(=O)C(C(=O)Nc1ccccc1)C1CCCCC1 (stereo not given),0,-4,4,3,7,nt,nt,
CCCCN1CC(COCc2ccccc2)Oc2cccc(Oc3ccc(SC)c(C)c3)c2S1(=O)=O (stereo not given),nt,nt,7,nt,nt,nt,nt,
CC(=O)OC[C@H]1O[C@H](C#Cc2ccc(C(C)(C)C)cc2)C=C[C@H]1OC(=O)Nc1ccccc1,nt,nt,-12,nt,nt,nt,nt,
FC(F)(F)c1ccc(Cn2ccc3ccc(-c4ccc5ccn(Cc6ccc(C(F)(F)F)cc6)c5c4)cc32)cc1,nt,nt,-1,nt,nt,nt,nt,
CN1C(C(=O)NCC2CC2)CC2Cn3c(nc4cc5ccccc5cc43)C21 (stereo not given),-2,5,3,-1,41*,10,-2,
Cc1cccc(N2CCN(C(=O)c3cc4cc(F)ccc4[nH]3)CC2)c1C,5,-6,nt,-10,42*,27,5,
Cc1cccc(CN2CCN(C(C)C(=O)NC(C)c3ccccc3)CC2)c1 (stereo not given),0,-9,3,-2,6,nt,nt,
COc1ccc(NC(=O)c2ccc(-c3ccc(-c4noc(C)n4)cc3C)cc2)cc1N1CCN(C)CC1,0,3,-3,-1,57*,26,2,
CCCCCCCCCCCCC/C=C/[C@@H](O)[C@@H](N)CO,6,-2,0,2,79*,37,18,
CN1CCN(c2ccc(S(=O)(=O)N3CCCCC3)cc2NC(=O)/C=C/c2ccc(Cl)c([N+](=O)[O-])c2)CC1,-1,-8,6,-5,51*,15,13,
CC(C)(C)C(=O)N1CCC[C@]2(CC[C@H](CCC#N)O2)C1,nt,nt,3,nt,nt,nt,nt,
FC(F)(F)c1cc(CCN2CCNC[C@@H]2Cc2ccccc2)cc(C(F)(F)F)c1,-1,5,-5,2,57*,21,8,
Cn1c(CCN2CCCCC2)nc2cc(NC(=O)COc3ccccc3)ccc21,-2,4,-1,-2,53*,16,1,
COC(=O)c1ccccc1S(=O)(=O)N1CCC(C(=O)N2CCC2)CC1,nt,nt,-15,1,55*,27,-1,
C=CC(=O)Nc1ccc(N(C)c2ccnc(Nc3ccc(N4CCN(C)CC4)cc3)n2)cc1,nt,nt,-5,3,62*,25,6,
O=[N+]([O-])c1ccc(O)c(C=Nc2cccc3ncccc23)c1,-2,5,-14,-3,91*,16,1,
SMILES,Fh CTSL1 inh,GSTO1 inh,TDP2 inh,PAD4 inh,Apaf1 inhib,Apaf-1 inh conf2,Rh110 interf inh,others
O=C1NCC(c2ccccc2)C1C(=O)N/N=C\c1ccc(-c2cccc(Cl)c2Cl)o1 (stereo not given),5,-10,-11,-3,40*,20,7,
COc1ccc(N2C(=O)C(Cl)=C(N3CCOCC3)C2=O)cc1,14,-2,16,4,-6,nt,nt,
CC1CCCN(c2nc3ccccc3nc2C(C#N)S(=O)(=O)c2ccccc2)C1 (stereo not given),0,-15,0,-1,11,nt,nt,
CCCN(CC1CC1)c1nc(N)c2c(N)nc(OC)cc2c1C#N,1,-10,3,-15,93*,6,1,
O=C1CCNc2cc3ccccc3cc21,-4,26,nt,-14,62*,20,11,
CCN(CC)C(=O)c1ncn2c1C(=O)NC[C@@H]2C,nt,nt,6,nt,nt,nt,nt,
CC(=O)C1=C(O)C(=O)N(CCc2c[nH]c3ccccc23)C1c1ccco1 (stereo not given),2,5,7,-6,43*,-1,5,
COC(=O)CC1=NN(c2ccc(OC)cc2)C(=O)C1,2,21,0,-12,4,nt,nt,
COc1cccc(C2C3(C#N)C(N)=NC(OC)(OC)C23C#N)c1 (stereo not given),-2,2,1,0,-6,nt,nt,
OCC1OC(Oc2cccc3ccccc23)C(O)C(O)C1O (stereo not given),-4,5,-1,-3,-3,nt,nt,
Cc1nn(CCC(=O)O)c2nc(-c3cccnc3)cc(C(F)(F)F)c12,-1,-2,7,-5,-1,nt,nt,
COc1ccc(C)cc1N,nt,nt,2,nt,nt,nt,nt,
C#CCOCCOCCOCCNc1nc(N2CCN(C(=O)CCCCCCCCCCNC(=O)[C@H](CCCCN)n3cc(CCO)nn3)CC2)nc(N2CCN(C(=O)CCCCCCCCCCNC(=O)[C@H](CCCCN)n3cc(CCO)nn3)CC2)n1,1,3,nt,1,64*,46*,1,Fluor interf inh=>100
CCn1cc(C(=O)OCC(=O)OC2CC(C)CCC2C(C)C)c(=O)c2ccc(C)nc21 (stereo not given),12,-2,-10,-1,48*,26,7,
CCc1cc2c(nc1CC)CCCN2S(=O)(=O)c1ccc(C(F)(F)F)cc1,nt,nt,1,nt,nt,nt,nt,
COC(=O)C1=C(C)N(C)C(=NCc2ccccc2)NC1c1ccccc1C(F)(F)F (stereo not given),nt,nt,10,nt,nt,nt,nt,
